Bioassay records as filed in PubChem BioAssay.
Most compounds without a hit are left out; they make up all but 3.5% or so of the library.
Yeast growth inh = growth inhibitors of yeast BB579 in restrictive medium, primary screen, yeast lifespan-shortening project, S. cerevisiae. inhibition, % at 10 µM. actives 0.51% (n = 140,000). OD615, 48 h. AID 804, 2007;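 active = inhibition above a set limit, 3 SD over the mean compound inhibition, cut at about 44% in these data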
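System: DeaD yeast strain BB579; buffer or medium: CSMM-D dextrose restrictive medium; technique: OD at 615 nm; schedule: 4 h cell preincubation, 48 h compound exposure, 30 °C humidified; doses: single 10 µM dose; controls: amphotericin B 10 µg/mL, positive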
HMGR II inh = inhibitors of E. faecalis class II HMGR, primary screen, biochemical, Enterococcus faecalis. HMG-CoA reductase (Enterococcus faecalis, mvaE). purified E. faecalis HMGR, NADPH absorbance 340 nm kinetic. inhibition, % at 10 µM. actives 0.41% (n = 190,000). AID 1066, 2008;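 active = inhibition above a set limit, the median over all tested compounds plus 3 SD, cut at about 9.5% in these data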;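 also: enzyme runs in reverse so mevalonate oxidation gives rising NADPH absorbance; 0% = complete reaction with DMSO and 100% = background rate lacking mevalonate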
RAM inhibit = inhibitors of the yeast RAM network, primary screen, dse1pr::URA3 reporter, 5-FOA selection. inhibition, % at 50 µM. S. cerevisiae dse1pr::URA3 reporter, 5-FOA growth OD615, 2 d; analog-sensitive cbk1-as2 kinase mutant strain. actives 1.8% (n = 190,000);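 active = inhibition above a set limit, 3 SD over mean compound inhibition, cut at about 8.4% in these data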;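 also: 0% = DMSO-only wells with no growth and 100% = 10 µM 1-NA-PP1 full growth; inhibition rescues growth on 5-FOA so higher OD means more RAM inhibition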
b-catenin transl = modulators of beta-catenin nuclear translocation, primary screen, imaging, HeLa cells, immunofluorescence, high-content. nuclear translocation activity, % at 5 µM. actives 0.3% (n = 190,000);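 active = nuclear translocation activity above 50% at 5 µM, with a well cell count of 50 or more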;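 also: per-cell ratio of nuclear to cytoplasmic median beta-catenin stain intensity; plate controls were DMSO negative control for no effect and GSK-3 inhibitor IX positive control for full effect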
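Test system: human HeLa cells, native beta-catenin. Compound dosing: 5 µM primary single dose, 0.1% DMSO, 0.02–20 µM confirmation series. Incubation: compound exposure 24 h at 37°C. Detection: beta-catenin immunostaining with DAPI counterstain, 20x imaging, 6 fields/well. Read-out basis: Nuclear/cytoplasmic beta-catenin signal ratio, % activation.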
Yeast lifespan up = compounds extending yeast replicative lifespan, primary screen, S. cerevisiae, OD615; S. cerevisiae growth with nicotinamide; deaD strain in restrictive glucose medium; inhibition of the nicotinamide effect, % at 10 µM; actives 0.68% (n = 130,000); AID 775, 2007;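 active = inhibition above a set limit, placed 3 SD over the median of all compounds, cut at about 26% in these data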;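 also: 0% = nicotinamide-treated wells and 100% = cells grown without nicotinamide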
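Assay system: engineered S. cerevisiae DeaD replicative-lifespan strain, galactose-grown log-phase cells; Buffer or medium: CSMM-D glucose medium, restrictive; Probe or stimulus: nicotinamide 1.5 mM; Compound: single dose 10 µM compound, 0.25% DMSO; Schedule: 4 h preincubation then 48 h treatment at 30 °C; Technique: OD615 measurement.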
MT stabilize HCS = microtubule stabilizers in HeLa cells, primary screen, imaging, high-content imaging; HeLa tubulin immunostaining HCS, 24 h; share of cells brighter than vehicle mean+2SD; % tubulin-high responders, % at 10 µM; actives 0.83% (n = 200,000); AID 2205, 2009;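 active = plate Z-score above 3 for both tubulin-high and condensed-nucleus cell shares, with cell loss under 80%, at 10 µM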;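 also: anti alpha tubulin signal scored within the nucleus-defined area of each cell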
RAM efflux-def = 5-FOA growth of efflux-deficient control yeast, dose response, counter-screen for RAM network inhibitor project, S. cerevisiae, OD615; 1,200 tested, under 10 active; shares compounds with RAM inhibit; max inhibition, %; S. cerevisiae efflux-deficient reporter strain, 5-FOA growth OD615, 2 days; call rule not given here;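 also: plate controls were vehicle for no effect and reference inhibitor for full effect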
Active calls of the source: *; nt = no result given.

SMILES | Yeast growth inh | HMGR II inh | RAM inhibit | b-catenin transl | Yeast lifespan up | MT stabilize HCS | RAM efflux-def
OCCC1CN(C2CCN(c3ccccc3)CC2)CCN1Cc1ccc(F)c(F)c1 (stereo not drawn) | nt | -2 | 1 | -1 | nt | 3 | nt
CN1C(=O)C2(OCC(COc3ccc(Cl)cc3)O2)c2ccccc21 (stereo not drawn) | -50 | 0 | 5 | nt | -9 | 2 | nt
CCOC(=O)C1=C(c2ccccc2)N=c2s/c(=C\c3cc(OC)c(OC)c(OC)c3)c(=O)n2C1c1cccs1 (stereo not drawn) | -12 | 0 | 12* | -2 | -15 | 2 | 4
COc1ccc(N(CCC(=O)O)S(=O)(=O)c2ccc(C)cc2C)cc1 | nt | 0 | 1 | 2 | nt | 5 | nt
COC(=O)c1ccccc1C(=O)c1ccc2c(c1)NC(=O)CO2 | nt | -11 | 2 | 0 | nt | 5 | nt
Cc1ccc(C(=O)OCC(=O)Nc2cc(S(=O)(=O)N3CCOCC3)ccc2C)cc1 | nt | 3 | 12* | 0 | nt | 7 | 2
O=C(NNC(=O)c1cc2cc(OC(F)(F)F)ccc2[nH]1)c1cccc(C(F)(F)F)c1 | nt | nt | nt | 1 | nt | nt | nt
CCCCN1C(=O)C(=O)N(CC(=O)NC2CCCc3ccccc32)C1=O (stereo not drawn) | nt | -7 | -1 | -2 | nt | 3 | nt
O=C(COC(=O)c1ccc(CSc2ccc(Cl)cc2)cc1)Nc1ccccc1 | -48 | -1 | 11* | -2 | 10 | 5 | 2
COC(=O)c1ccc(C(NC(=O)OCc2ccccc2)/C(C)=C/[C@@H](C)C(=O)NCc2ccc(-c3ccccc3)cc2)cc1 (stereo partly drawn) | -42 | 14* | 7 | nt | 1 | 3 | nt
COc1cccc(N/C(SCc2ccccc2F)=C(/C#N)C(=O)NCc2cccs2)c1 | -29 | -11 | 16* | 0 | 11 | 3 | 3
O=C(CN(C(=O)CCC(=O)Nc1ccccn1)c1ccc2c(c1)OCCO2)NCCc1ccccc1 | -45 | 0 | 15* | 2 | nt | nt | 1
C=C(C)COc1ccc(-c2[nH]ncc2Oc2ccccc2OCC)c(O)c1 | -5 | 1 | 16* | -3 | -15 | 5 | 2
CCOc1cc(C2NN=C(c3ccccc3)S2)ccc1OCc1ccccc1Cl (stereo not drawn) | -60 | 3 | 13* | 0 | -25 | 3 | 4
Cc1cc2nc(-c3ccc(SCC(=O)N4CCc5ccccc54)nc3)[nH]c2cc1C | -31 | 0 | 7 | 1 | -15 | 7 | nt
O=C(/C=C/c1ccc(-c2ccccc2)o1)c1ccccc1 | -16 | 0 | 11* | 2 | 7 | 4 | 7
Cc1cccc(/C=C2\Oc3cc(OS(C)(=O)=O)ccc3C2=O)c1 | -37 | -11 | 12* | -2 | -6 | 2 | 4
CCc1c(C#N)c(SCc2c(C)noc2C)nc2c1C(=O)CC(C)(C)C2 | -1 | -8 | 12* | 2 | 14 | 3 | 3
CCCCN(CCCC)S(=O)(=O)c1ccc(NS(=O)(=O)c2ccc(NC(C)=O)cc2)cc1 | -65 | -2 | 17* | -1 | 4 | 2 | 2
N#CC(Nc1ccccc1)c1ccccc1OCc1ccccc1 (stereo not drawn) | -47 | -5 | 14* | 0 | 26 | 3 | 1
N#Cc1nc(Cc2cccc3ccccc23)oc1NCc1ccc(F)cc1 | -23 | 0 | 15* | -2 | -19 | 6 | 3
CC(C)(C)[C@H]1C=C(C(=O)Nc2ccccc2)O[C@@H](OCc2ccc(CO)cc2)C1 | nt | -1 | 10* | -2 | nt | 2 | nt
CCn1nnc(NC(=O)COc2ccc([N+](=O)[O-])cc2)n1 | nt | nt | nt | 0 | nt | nt | nt
CN(c1ccc(C(=O)NCCSCc2ccc(Cl)cc2)cc1)S(=O)(=O)c1ccccc1 | -46 | -5 | 20* | -2 | 6 | 7 | 3
O=C(NCc1ccc2c(c1)OCO2)c1ccc(COc2cc(Cl)ccc2Cl)o1 | -42 | -3 | 9.4* | 4 | -4 | 1 | nt
SMILES | Yeast growth inh | HMGR II inh | RAM inhibit | b-catenin transl | Yeast lifespan up | MT stabilize HCS | RAM efflux-def
S=c1[nH]nc(CSCCOc2ccc(Cl)cc2Cl)o1 | nt | nt | nt | 4 | nt | nt | nt
CC1=C(C(=O)OCc2ccccc2)C(c2ccc([N+](=O)[O-])cc2)NC(=O)N1CCCCCC(=O)O (stereo not drawn) | -33 | -8 | 14* | 0 | 10 | 3 | 5
Cc1ccc(-c2noc(CCC(=O)N3CCN(c4cccc(C(F)(F)F)c4)CC3)n2)cc1 | -48 | -1 | 12* | nt | -7 | 3 | 1
CCOC(=O)C1=C(CSc2nc(-c3ccccc3)ccc2C#N)OC(N)=C(C#N)C1c1ccc(OC)cc1 (stereo not drawn) | -37 | 0 | 19* | -4 | -12 | 2 | 4
O=C(O)CCCN1C(=O)/C(=C/c2cn(-c3ccccc3)nc2-c2cccs2)SC1=S | nt | -1 | 12* | -1 | nt | 3 | 3
CC[C@@]1(O)C(=O)OCc2c1cc1n(c2=O)Cc2cc3c(N)cccc3nc2-1 | nt | nt | nt | -2 | nt | nt | nt
Cc1c(Cl)ccc2c(C(=O)NC(C)c3ccncc3)cc(-c3ccncc3)nc12 (stereo not drawn) | nt | -3 | 1 | 0 | nt | 3 | nt
O=C(CCC(=O)N(CC(=O)NC1CCCC1)C1CCCCC1)Nc1ccccn1 | nt | -1 | 0 | 2 | nt | 1 | nt
Cc1ccc(NC(=O)CSc2nnc(-c3cccs3)n2Cc2ccco2)cc1 | 2 | 0 | 12* | -1 | -14 | 3 | 1
COc1ccc(N2Cc3cccc(C(=O)NC(C)CCc4ccco4)c3C2=O)cc1 (stereo not drawn) | -81 | 1 | 7 | nt | -6 | 2 | nt
COc1ccc(C(=O)/C=C/c2ccc(O)cc2)c(O)c1CC=C(C)C | -27 | 3 | 24* | 0 | -7 | 3 | 2
CSCCC(NS(=O)(=O)/C=C/c1ccccc1)C(=O)NCCc1ccc(S(N)(=O)=O)cc1 (stereo not drawn) | nt | nt | nt | 0 | nt | nt | nt
O=C(N=Nc1c(O)n(Cc2ccccc2)c2ccccc12)c1ccc(O)cc1 | -42 | -3 | 4 | 2 | -2 | 4 | nt
O=C1C2C3c4ccccc4C(c4ccccc43)C2C(=O)N1Cc1ccccn1 (stereo not drawn) | nt | 3 | 0 | 0 | nt | 2 | nt
CC(C)SCCCCOc1ccc2ccccc2c1 | -58 | 0 | 12* | -3 | -13 | 3 | 3
Cc1ccccc1-c1nc2sc3c(c2c(=O)n1N)CCCC3 | -77 | 6 | 0 | -4 | 0 | 4 | nt
O=c1[nH]c(CN2CCN(c3ccccc3O)CC2)nc2scc(-c3ccccc3Cl)c12 | nt | nt | nt | 0 | nt | nt | nt
Cc1cc[n+]2n1CC(O)C2 (stereo not drawn) | nt | nt | nt | 1 | nt | nt | nt
NS(=O)(=O)c1ccc(CCNC(=O)CCCOc2ccccc2)cc1 | nt | -2 | 2 | -3 | nt | 1 | nt
CCc1nc(-c2ccc(-c3ccc(OC)cc3)nc2OC)no1 | -21 | -1 | 2 | -10 | -10 | 3 | nt
